According to ChEMBL document CHEMBL5257161, “Mycobacterium tuberculosis CitA activity is modulated by cysteine oxidation and pyruvate binding” (RSC Med Chem, 2023):

Experiments:
[1] = system: Mycobacterium tuberculosis; test: Binding affinity to Mycobacterium tuberculosis CitA R153ZM mutant expressed in Escherichia coli cells assessed as change in melting temperature in presence of oxaloacetate by thermal shift assay
Outline: (§1)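 Thermal shift used 25 μM purified protein in 50 mM Tris pH 8.0 with 2 mM ligand (sodium pyruvate, OAA, or both), plus Protein Thermal Shift dye at 2X final. ΔTm was taken from the melt-curve derivative relative to protein without ligand.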

[2] = system: Mycobacterium tuberculosis; test: Binding affinity to Mycobacterium tuberculosis CitA R153ZM mutant expressed in Escherichia coli cells assessed as change in melting temperature by thermal shift assay; outline: as §1
[3] = system: Mycobacterium tuberculosis; test: Binding affinity to Mycobacterium tuberculosis CitA R149E mutant expressed in Escherichia coli cells assessed as change in melting temperature by thermal shift assay; outline: as §1
[4] = system: Mycobacterium tuberculosis; test: Binding affinity to Mycobacterium tuberculosis CitA R149E mutant expressed in Escherichia coli cells assessed as change in melting temperature in presence of oxaloacetate by thermal shift assay; outline: as §1
[5] = system: Mycobacterium tuberculosis; test: Binding affinity to Mycobacterium tuberculosis CitA R149E mutant expressed in Escherichia coli cells assessed as change in melting temperature in presence of pyruvate by thermal shift assay; outline: as §1
[6] = system: Mycobacterium tuberculosis; test: Binding affinity to Mycobacterium tuberculosis CitA R153M mutant expressed in Escherichia coli cells assessed as catalytic constant by Michaelis-Menten analysis
Outline: (§2)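 His-tagged CitA (wild type or variant) was expressed in E. coli, purified by cobalt affinity and size exclusion, then dialysed against 20 mM Tris pH 8.0. Activity was measured by DTNB (300 μM) thiol detection of released CoA at 412 nm, with OAA and AcCoA substrates and 10 nM enzyme, in 50 mM Tris pH 8.0 at 25 °C. A no-enzyme control was run. Triplicate runs were fitted to Michaelis–Menten.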

[7] = system: Mycobacterium tuberculosis; test: Binding affinity to Mycobacterium tuberculosis CitA R149E mutant expressed in Escherichia coli cells assessed as apparent Km by Michaelis-Menten analysis; outline: as §2
[8] = system: Mycobacterium tuberculosis; test: Binding affinity to Mycobacterium tuberculosis CitA R153M mutant expressed in Escherichia coli cells assessed as apparent Km by Michaelis-Menten analysis; outline: as §2
[9] = system: Mycobacterium tuberculosis; test: Binding affinity to Mycobacterium tuberculosis CitA R149E mutant expressed in Escherichia coli cells assessed as catalytic constant by Michaelis-Menten analysis; outline: as §2
[10] = system: Mycobacterium tuberculosis; test: Binding affinity to Mycobacterium tuberculosis CitA R153M mutant expressed in Escherichia coli cells assessed as Vmax by Michaelis-Menten analysis; outline: as §2
[11] = system: Mycobacterium tuberculosis; test: Binding affinity to Mycobacterium tuberculosis CitA R153M mutant expressed in Escherichia coli cells assessed as Kcat/Km by Michaelis-Menten analysis; outline: as §2
[12] = system: Mycobacterium tuberculosis; test: Binding affinity to Mycobacterium tuberculosis CitA R153ZM mutant expressed in Escherichia coli cells assessed as change in melting temperature in presence of pyruvate by thermal shift assay; outline: as §1
[13] = system: Mycobacterium tuberculosis; test: Binding affinity to Mycobacterium tuberculosis CitA R149E mutant expressed in Escherichia coli cells assessed as Kcat/Km by Michaelis-Menten analysis; outline: as §2
[14] = system: Mycobacterium tuberculosis; test: Binding affinity to Mycobacterium tuberculosis CitA R149E mutant expressed in Escherichia coli cells assessed as Vmax by Michaelis-Menten analysis; outline: as §2

CC(=O)C(=O)O
ΔTm [1]: 14.3 °C
ΔTm [2]: 0.51 °C
ΔTm [3]: 0.47 °C
ΔTm [4]: 10.7 °C

O=C(O)CC(=O)C(=O)O
ΔTm [2]: 14.3 °C
ΔTm [5]: 10.7 °C
kcat [6]: 3.3 s⁻¹
Km [7]: 11.7 µM
Km [8]: 3.2 µM
kcat [9]: 4.68 s⁻¹
ΔTm [3]: 10.8 °C
Vmax [10]: 2 µM/min
kcat/Km [11]: 1.05e+06 M⁻¹ s⁻¹
ΔTm [12]: 14.3 °C
kcat/Km [13]: 400000 M⁻¹ s⁻¹
Vmax [14]: 2.8 µM/min
